The record followed here is ChEMBL document CHEMBL1129067, “Dioxabicyclooctanyl naphthalenenitriles as nonredox 5-lipoxygenase inhibitors: structure-activity relationship study directed toward the improvement of metabolic stability” (J Med Chem, 1996).

Each structure is given as a SMILES string.

Assay [1] concerns the target T1, Polyunsaturated fatty acid 5-lipoxygenase (Homo sapiens, UniProt P09917).
T1 sequence (P09917 whole entry): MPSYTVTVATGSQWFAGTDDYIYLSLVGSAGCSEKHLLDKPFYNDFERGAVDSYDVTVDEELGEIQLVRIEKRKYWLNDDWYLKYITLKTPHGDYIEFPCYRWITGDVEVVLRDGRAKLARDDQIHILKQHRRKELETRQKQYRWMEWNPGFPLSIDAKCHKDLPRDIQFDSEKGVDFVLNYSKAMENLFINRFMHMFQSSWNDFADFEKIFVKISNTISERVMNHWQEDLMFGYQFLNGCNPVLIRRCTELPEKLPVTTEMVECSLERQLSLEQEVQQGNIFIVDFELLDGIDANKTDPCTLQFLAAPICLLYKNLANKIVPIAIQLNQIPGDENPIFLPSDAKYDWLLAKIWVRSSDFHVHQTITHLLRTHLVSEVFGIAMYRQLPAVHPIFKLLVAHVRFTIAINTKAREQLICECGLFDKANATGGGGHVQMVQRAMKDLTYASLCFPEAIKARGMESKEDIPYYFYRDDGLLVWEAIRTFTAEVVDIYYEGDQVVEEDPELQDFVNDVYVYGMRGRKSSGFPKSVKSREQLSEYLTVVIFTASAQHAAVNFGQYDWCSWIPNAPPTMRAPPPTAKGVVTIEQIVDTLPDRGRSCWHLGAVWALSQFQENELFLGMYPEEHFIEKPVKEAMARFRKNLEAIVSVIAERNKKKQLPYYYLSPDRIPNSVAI
The experiment in a line: Potency to inhibit oxidation of arachidonic acid by recombinant human 5-lipoxygenase.

Assay [2] is filed under the species Homo sapiens. The experiment in a line: Test inhibition of LTB4 production in human peripheral blood polymorphonuclear leukocytes (HPMN). It is filed as functional. Put shortly:
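LTB4 generation measured in human peripheral blood polymorphonuclear leukocytes. IC50 values are the mean of at least two independent determinations, though some values come from a single titration.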

The species named for assay [3] is Homo sapiens. As to the kind of experiment: Compound was tested for the inhibition of LTB4 production in human whole blood (HWB). It is filed as functional. The procedure, abridged: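 LTB4 generation measured in human whole blood. IC50 values are the mean of at least two independent titrations, though some values come from a single titration. Where more than two IC50 values were determined, the 95% confidence limits were within 90% of the mean.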

As a reminder, the IC50 is the midpoint of a concentration-inhibition curve. With `O=C1CC(O)(c2cccc(COc3ccc4c(-c5ccccc5)c5c(cc4c3)C(=O)OC5)c2)CCO1` (stereo not given), the IC50 is 390 nM in assay [1]; 35 nM in the assay filed under Homo sapiens [2] (Homo sapiens); above 3000 nM in the assay listed under Homo sapiens [3] (Homo sapiens, Blood).
For `CC1OC(=O)c2cc3cc(OCc4cccc(C5(O)CCOCC5)c4)ccc3c(-c3ccccc3)c21` (stereo not given) the same measures were 1300 nM, 150 nM and above 3000 nM.
For `O=C1OCc2c1cc1cc(OCc3cccc(C4(O)CCOCC4)c3)ccc1c2-c1ccc(Cl)cc1` the same measures were 5500 nM, 26 nM and above 3000 nM.
As for `O=C1OCc2c1cc1cc(OCc3cccc(C4(O)CC5COC(C4)O5)c3)ccc1c2-c1ccoc1` (stereo in doubt; 3v), the IC50 was determined as 340 nM in assay [1], 21 nM in the assay filed under Homo sapiens [2] and 2100 nM in the assay filed under Homo sapiens [3].
With `COC1(c2cc(F)cc(OCc3ccc4c(ccc(=O)n4C)c3)c2)CCOCC1` [ZD-2138], the IC50 in assay [1] worked out at 330 nM; in the assay listed under Homo sapiens [2] (Homo sapiens) it was 10 nM; in the assay listed under Homo sapiens [3] (Homo sapiens, Blood), 80 nM.
